Screens: PubChem, several laboratories
m-calpain inh = inhibitors of pig calpain II; purified calpain II, fluorogenic peptide substrate, 30 min; inhibition, % at 16 µM; 220,000 compounds, 0.37% hits; AID 1236;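 active means inhibition above about 50%, limit read from the data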
FXIIa inh = blocks human coagulation factor XIIa protease activity; 220,000 compounds, 0.3% hits; P00748; inhibition, % at 5 µM; purified FXIIa, Boc-QGR-AMC fluorogenic substrate, 2 h; in the data active means inhibition above about 40%;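 further: 0% = enzyme with no compound and 100% = blank without enzyme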
Target sequence (P00748 20-372 limits assumed): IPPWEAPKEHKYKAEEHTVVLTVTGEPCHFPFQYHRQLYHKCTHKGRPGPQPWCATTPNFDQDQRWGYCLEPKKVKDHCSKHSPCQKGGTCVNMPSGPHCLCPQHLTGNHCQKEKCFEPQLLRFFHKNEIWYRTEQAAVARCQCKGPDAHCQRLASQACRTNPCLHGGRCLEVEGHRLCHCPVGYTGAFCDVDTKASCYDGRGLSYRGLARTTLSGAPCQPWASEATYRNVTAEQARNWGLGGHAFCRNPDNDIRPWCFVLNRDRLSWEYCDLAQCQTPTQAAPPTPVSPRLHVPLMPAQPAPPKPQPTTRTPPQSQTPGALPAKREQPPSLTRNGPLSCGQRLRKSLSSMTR
Target sequence (P00748 373-615 limits assumed): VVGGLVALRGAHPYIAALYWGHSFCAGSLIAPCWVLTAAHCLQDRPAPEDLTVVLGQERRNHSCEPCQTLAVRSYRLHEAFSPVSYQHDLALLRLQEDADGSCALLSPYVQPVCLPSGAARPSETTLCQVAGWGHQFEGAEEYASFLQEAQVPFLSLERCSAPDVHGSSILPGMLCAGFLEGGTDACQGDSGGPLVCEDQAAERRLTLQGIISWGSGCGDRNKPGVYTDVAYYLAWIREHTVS
FXIa inh 1536 = factor XIa (human) inhibition | inhibition, % at 5 µM | P03951 | purified FXIa, Boc-Glu-Ala-Arg-AMC fluorogenic substrate | 220,000 compounds, 0.14% hits;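 active means inhibition of at least 40%; inactive means inhibition below 40%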;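 further: fluorescence of freed AMC excited at 355 nm; 0% = enzyme without compound and 100% = no enzyme blank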
KLK5 inh = kallikrein 5 (human) inhibition; recombinant hK5, fluorogenic AMC substrate cleavage; inhibition, % at 5 µM; 210,000 compounds, 0.59% hits;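 active means inhibition of 40% or more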;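 further: 0% = enzyme controls without compound and 100% = no-enzyme blanks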
Furin inhibitor = blocks human furin protease activity. purified furin, fluorogenic substrate cleavage. inhibition, % at 20 µM or 30 µM. 220,000 compounds, 0.061% hits. AID 463115; in the data active means inhibition above about 25%
Thrombin inh = thrombin (human) inhibition; P00734; alpha-thrombin, Boc-VPR-AMC fluorogenic substrate cleavage; 220,000 compounds, 0.26% hits; inhibition, % at 5 µM;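 active means inhibition at or above 40%; inactive means inhibition below 40%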;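 further: 0% = enzyme with no compound and 100% = wells without enzyme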
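Material: Human alpha-thrombin protein | Buffer or medium: pH 7.5 Tris-saline with Tween 20 | Reagent: Boc-VPR-AMC substrate, 15 µM final | Schedule: Reaction at ambient temperature | Detection: AMC fluorescence at 355 nm excitation and 460 nm emission | Evaluation: Percent inhibition scaled between no-compound controls and no-enzyme blanks | Controls: no-compound enzyme wells and no-enzyme blanks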
The depositor's hits bear a star; . = not tested or not shown. Sampled rows, rich in hits. Any-hit rate of the full collection: about 1.4%.

SMILES | m-calpain inh | FXIIa inh | FXIa inh 1536 | KLK5 inh | Furin inhibitor | Thrombin inh
COC(=O)c1ccc(C(=O)NCCCCO)cc1 | 2.8 | 6.2 | -1.9 | 0.7 | -12.3 | -1.7
CCOc1ccc(NC(=O)CN2C(=O)/C(=C3\SC(=S)N(C4CCS(=O)(=O)C4)C3=O)c3ccccc32)cc1 (stereo not given) | 62.6* | 21.9 | 52.6* | 36.4 | -2.3 | 3.3
O=C(CSc1nc2ccccc2c(=O)[nH]1)c1ccccc1 | -9.9 | 15.5 | 9.5 | -7.0 | -21.3 | 4.7
CC(C)C[C@H](NC(=O)c1[nH]cnc1C(=O)N[C@@H](Cc1ccccc1)C(=O)OC(C)(C)C)C(=O)OC(C)(C)C | 23.6 | 5.5 | -0.1 | -0.5 | -12.1 | -3.0
O=C(COc1ccc([N+](=O)[O-])cc1)NN=C1CCCC1 | 7.1 | -5.5 | 4.8 | 55.1* | -14.0 | 29.4
CN1CCN(CCNC(=O)c2cn(Cc3ccccc3F)nn2)CC1 | 15.0 | 60.1* | 28.7 | 20.1 | -10.6 | 15.2
O=C(NCCCc1ccccc1)c1ccc(Br)o1 | 13.7 | 20.3 | 1.4 | 49.1* | -4.9 | 38.0
O=C(CSc1nc2ccccc2o1)c1cc2ccccc2oc1=O | -40.1 | 12.5 | 6.1 | 30.0 | -8.8 | 81.1*
O=C(NC(=S)N1CCc2ccccc21)c1ccccc1Br | 8.5 | 8.6 | 4.8 | -2.5 | -4.7 | -3.7
CC1CCCN(C(=O)c2sc3cc([N+](=O)[O-])ccc3c2Cl)C1 (stereo not given) | 68.1* | 13.8 | 6.0 | 2.2 | -16.7 | 4.6
O=C(NC(=S)Nc1cc(S(=O)(=O)N2CCOCC2)ccc1N1CCOCC1)C1CCCC1 | -5.7 | -2.2 | -4.6 | -18.9 | -12.1 | 2.7
CCOC(=O)CCc1c(C)nc2cc(-c3ccccc3OC)[nH]n2c1=O | -75.5 | -4.3 | 5.5 | 0.6 | -17.1 | -0.3
O=C1N/C(=N\N=C\c2cccs2)SC1Cc1ccc(Cl)c(Cl)c1 (stereo not given) | 26.8 | 0.7 | 10.4 | -17.3 | -20.6 | 1.1
CCCCc1ccc(NC(=O)C(=O)NCCN2CCN(Cc3ccc([N+](=O)[O-])cc3)CC2)cc1 | -5.6 | 1.5 | -2.8 | . | -15.7 | -2.0
CCc1nnc(NC(=O)CSc2nnc(C3CCCCC3)n2-c2cccc(Cl)c2)s1 | -11.8 | 17.4 | 8.7 | -21.6 | 29.5* | 4.8
COc1cc(/C=N/Nc2cc(C)nc(NS(=O)(=O)c3ccccc3)n2)ccc1O | 5.6 | 37.4 | 66.7* | 23.0 | 10.3 | 25.7
COC(=O)c1ccc(N2C(=O)C3CC(C)=C(C)CC3C2=O)cc1 (stereo not given) | 59.4* | 13.7 | 2.1 | 1.9 | -16.4 | 3.9
CCCCOCCCNC(=O)C1CCCCC1 | 12.4 | 10.5 | 7.1 | 40.6* | -17.7 | 13.2
O=C1C2CCCCC2C(=O)N1c1ccc(NC2CCN(Cc3ccccc3)CC2)c([N+](=O)[O-])c1 (stereo not given) | 83.9* | 2.2 | -3.4 | -4.0 | -13.0 | -2.1
COc1ccc(Cn2cnc3c(NS(C)(=O)=O)c(C)c(C)cc32)cc1 | -33.3 | 11.2 | -1.9 | 1.0 | -20.9 | -3.3
CNC(=O)COC(=O)c1ccc(Cl)c(S(=O)(=O)N2CCCC2)c1 | -25.1 | 3.8 | 4.1 | -1.9 | -27.9 | .
COC(=O)c1ccc(N2C(=O)CC(Sc3n[nH]c(C)n3)C2=O)cc1 (stereo not given) | -27.9 | 15.9 | 4.4 | 5.0 | -23.5 | 2.5
COc1ccc(CCC(=O)N/N=C\c2cccs2)cc1 | 3.4 | 6.5 | 1.6 | . | -13.8 | -3.5
Cc1ccc(Cn2c(SC3CCOC3=O)nc3ccccc3c2=O)cc1 (stereo not given) | -0.5 | 4.7 | -4.8 | -3.1 | -7.4 | -15.0
COc1ccc(N2CCN(C(=O)CSc3ncnc4c3cnn4-c3ccccc3C)CC2)cc1 | 5.5 | 0.0 | 2.4 | 33.0 | -4.5 | 11.0
SMILES | m-calpain inh | FXIIa inh | FXIa inh 1536 | KLK5 inh | Furin inhibitor | Thrombin inh
Cc1ccc(N(CC(O)CN2C(=O)NC(C)(C)C2=O)S(=O)(=O)c2ccc(C)cc2)cc1 (stereo not given) | 13.5 | 49.2* | 34.4 | 31.2 | 11.0 | 12.0
COc1ccc(N(CC(O)CN2C(=O)NC(C)(C)C2=O)S(=O)(=O)c2ccc(C)cc2)cc1 (stereo not given) | -10.8 | -7.8 | 2.4 | -13.7 | -17.6 | -4.6
Oc1ccccc1-c1cc(-c2ccc3c(c2)OCCO3)n[nH]1 | 53.8* | 37.6 | 32.0 | -3.1 | -11.7 | 2.5
C/C(=N\OC(=O)C1CC1)C1CC1c1ccc(F)cc1 (stereo not given) | 19.0 | 33.2 | 33.2 | 52.3* | -13.1 | 30.8
Nn1c(SCc2cccc(Br)c2)nnc1-c1ccncc1 | 7.1 | 3.0 | -3.4 | 0.5 | -12.6 | -2.8
Cc1ccnc(SCc2cc(=O)c(OC(=O)c3ccco3)co2)n1 | -8.1 | 13.2 | 12.4 | -14.3 | -22.2 | -0.5
Cc1nn(CCC(=O)O)c(C)c1C | 3.9 | 13.4 | 5.4 | 4.9 | -16.5 | 0.8
COc1ccc(N2C(=O)CSC2c2cccc(OC)c2OC)cc1 (stereo not given) | 26.2 | 16.8 | 8.2 | 39.1 | -9.4 | 42.3*
CCc1ccc(N2CC(C(=O)Nc3cc(C)on3)CC2=O)cc1 (stereo not given) | -3.8 | 13.5 | -2.1 | -4.6 | -15.5 | 1.1
COc1ccc(N2CCN(C(=O)Cn3cnc4c(cnn4-c4ccc(C)cc4)c3=O)CC2)cc1 | 20.3 | -3.0 | -0.6 | 2.5 | -0.4 | -16.5
COc1ccc(-c2[nH]ncc2-c2ccc3c(c2)OCCO3)c(O)c1 | 12.2 | 8.5 | 9.3 | 49.3* | -20.0 | 100.7*
COc1ccc(NC(=O)Nc2ccc(C)cc2OC(F)F)cc1OC | 53.1* | -3.6 | -18.0 | -16.6 | -10.3 | 26.4
O=C(O)CC(=O)Nc1ccccc1C(=O)O | -40.1 | 68.3* | 15.2 | 4.6 | -26.6 | 0.6
COc1cc(C(=O)O/N=C(\N)c2ccncc2)cc(OC)c1OC | -3.3 | 20.6 | 4.6 | 4.3 | -23.5 | 0.1
Cc1ccnc(SCc2cc(=O)c(OC(=O)c3ccc(Cl)c([N+](=O)[O-])c3)co2)n1 | 28.3 | 5.8 | 5.4 | -18.7 | 25.2* | -3.8
O=C(Nc1cccnc1)c1cccs1 | 64.2* | 5.3 | 3.7 | -15.2 | -22.8 | -0.8
O=C(O)c1ccc(Nc2nc(-c3cccnc3)nc3ccccc23)cc1 | 22.1 | 8.9 | 3.3 | 2.7 | -27.8 | 1.0
COc1ccc(C/C(C)=N\NC(=O)c2cn(C)c3ccccc23)cc1OC | -4.8 | 0.2 | -3.0 | -3.8 | -16.9 | -4.2
CSC(=S)N/N=C(\C)c1ccc(Br)cc1 | 21.1 | 7.3 | -0.6 | -6.8 | -19.3 | -7.5
Fc1ccc(Cn2cccc2C2=NC(c3ccccc3)CO2)cc1 (stereo not given) | 42.6 | 2.7 | -2.5 | -7.9 | -16.2 | -9.7
